Experimental data: ChEMBL document CHEMBL1126688, “Interphenylene 7-oxabicyclo[2.2.1]heptane oxazoles. Highly potent, selective, and long-acting thromboxane A2 receptor antagonists” (J Med Chem, 1993)

Experiments:
[1] = Partition coefficient (logP); format: physicochemical; conditions: octanol/water
Procedure, shortened: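 log P came from reversed-phase TLC Rm values on C18 plates. Eluent was acetone in 0.5 M aqueous KBr, buffered with 0.25 N triethylammonium phosphate to pH 7.3. Values were converted with a calibration curve built from shake-flask partition coefficients (pH 7.0) of seven oxabicycloheptane compounds spanning a range of lipophilicities.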

Homo sapiens [2] = species: Homo sapiens; test: Inhibitory activity against platelet aggregation, induced by U-46619 in human platelet rich plasma; format: functional; conditions: read-out: I50
Procedure, shortened: (§1)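 Human platelet-rich plasma. Aggregation was induced by exogenous arachidonic acid or by the TxA2 mimetic U-46,619, each at a single fixed agonist level. I50 was taken as the antagonist concentration giving 50% inhibition of aggregation.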

Homo sapiens [3] = species: Homo sapiens; test: Inhibitory activity against platelet aggregation, induced by arachidonic acid in human platelet rich plasma; format: functional; conditions: read-out: I50; procedure, shortened: as §1
Thromboxane A2 receptor = target: T1, Thromboxane A2 receptor (Homo sapiens, UniProt P21731); test: Inhibitory binding activity against TXA2 receptor in human platelet membrane, using [3H]-SQ 29548 as the radioligand
T1 sequence (P21731 whole entry): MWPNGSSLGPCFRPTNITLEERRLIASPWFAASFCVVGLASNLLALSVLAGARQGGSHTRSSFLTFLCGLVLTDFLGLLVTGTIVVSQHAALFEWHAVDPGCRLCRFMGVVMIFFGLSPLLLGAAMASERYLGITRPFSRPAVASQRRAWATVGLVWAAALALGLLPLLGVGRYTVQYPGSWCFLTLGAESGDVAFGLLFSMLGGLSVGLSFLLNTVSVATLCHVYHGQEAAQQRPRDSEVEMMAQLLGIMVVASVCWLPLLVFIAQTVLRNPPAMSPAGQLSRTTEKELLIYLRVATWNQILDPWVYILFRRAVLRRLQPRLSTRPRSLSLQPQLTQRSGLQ
Procedure, shortened: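 Competition binding of [3H]-SQ 29,548 to TxA2 receptors in human platelet membranes, measured as inhibition of specific binding. Kd (inhibition constant) was calculated from each compound's I50 value. A slope factor is also reported.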

Mus musculus = test: In vivo duration of action required to prevent death in mice, after i.v. administration of U-46619 (2 mg/kg) at 0.2 mg/kg p.o.; conditions: po

Row | Compound | logP [1] | IC50 (Homo sapiens [2]) [nM] | IC50 (Homo sapiens [3]) [nM] | Kd (Thromboxane A2 receptor) [nM] | T50 (Mus musculus) [h]
1 | O=C(O)CCc1ccccc1CC1C2CCC(O2)C1c1nc(C(=O)NCCCCN2CCCCC2)co1 (stereo not given) | 0.53 | 137 | 30 | 22 | –
2 | O=C(O)CCc1ccccc1CC1C2CCC(O2)C1c1nc(C(=O)Nc2ccccc2)co1 (stereo not given) | 1.19 | – | 12 | – | –
3 | O=C(O)Cc1cccc(CCC2C3CCC(O3)C2c2nc(C(=O)NCCCCC3CCCCC3)co2)c1 (stereo not given) | – | – | 146 | 16.3 | –
4 | O=C(O)CCc1ccccc1CC1C2CCC(O2)C1c1nc(C(=O)NCCCCC(F)(F)F)co1 (stereo not given) | 1.59 | 29 | 12 | 4.8 | –
5 | CCC(C)(C)NC(=O)c1coc(C2C3CCC(O3)C2Cc2ccccc2CCC(=O)O)n1 (stereo not given) | 0.51 | 30 | 12 | 0.8 | 8.8
6 | COc1ccc(CCCCNC(=O)c2coc(C3C4CCC(O4)C3Cc3ccccc3CCC(=O)O)n2)cc1 (stereo not given) | 2.49 | 62 | 16 | 0.3 | –
7 | CC(C)(CCCCNC(=O)c1coc(C2C3CCC(O3)C2Cc2ccccc2CCC(=O)O)n1)C(=O)O (stereo not given) | 0.5 | – | 64 | – | –
8 | CC(C)(Cc1ccccc1CC1C2CCC(O2)C1c1nc(C(=O)NCCCCC2CCCCC2)co1)C(=O)O (stereo not given) | – | 13 | 4 | 36 | –
9 | O=C(NCCCCC1CCCCC1)c1coc(C2C3CCC(O3)C2Cc2ccccc2CCCO)n1 (stereo not given) | – | – | 1540 | 112 | –
10 | COc1ccc(NC(=O)c2coc(C3C4CCC(O4)C3Cc3ccccc3CCC(=O)O)n2)cc1 (stereo not given) | 0.95 | – | 6 | – | –
11 | O=C(O)Cc1ccccc1CCC1C2CCC(O2)C1c1nc(C(=O)NCCCCC2CCCCC2)co1 (stereo not given) | – | – | 1580 | – | –
12 | O=C(O)CCc1ccccc1CC1C2CCC(O2)C1c1nc(C(=O)NCCCCc2ccccc2)co1 (stereo not given) | 1.8 | 13 | 4 | 0.3 | 20
13 | O=C(O)CCc1ccccc1CC1C2CCC(O2)C1c1nc(CO)co1 (stereo not given) | – | – | 31000 | – | –
14 | O=C(O)Cc1cccc(CC2C3CCC(O3)C2c2nc(C(=O)NCCCCC3CCCCC3)co2)c1 (stereo not given) | – | 34 | 12 | 1.2 | –
15 | O=C(O)c1cccc(CCC2C3CCC(O3)C2c2nc(C(=O)NCCCCC3CCCCC3)co2)c1 (stereo not given) | – | – | 110 | 18.4 | –
16 | O=C(O)CCc1ccccc1CC1C2CCC(O2)C1c1nc(C(=O)OCCCCC2CCCCC2)co1 (stereo not given) | – | 10 | 2 | 1 | –
17 | CSc1ccc(CCCCNC(=O)c2coc(C3C4CCC(O4)C3Cc3ccccc3CCC(=O)O)n2)cc1 (stereo not given) | 1.66 | – | 6 | 2.9 | –
18 | CC(C)(C)NC(=O)c1coc(C2C3CCC(O3)C2Cc2ccccc2CCC(=O)O)n1 (stereo not given) | -0.02 | 61 | 12 | 19 | 7.4
19 | O=C(O)CCc1ccccc1CCC1C2CCC(O2)C1c1nc(C(=O)NCCCCC2CCCCC2)co1 (stereo not given) | – | 616 | 63 | – | –
20 | O=C(O)CCc1ccccc1CC1C2CCC(O2)C1c1nc(C(=O)NCCCCc2ccc(O)cc2)co1 (stereo not given) | 1.49 | – | 12 | 0.5 | –
21 | CC(C)NC(=O)c1coc(C2C3CCC(O3)C2Cc2ccccc2CCC(=O)O)n1 (stereo not given) | 0.05 | 63 | 7 | 26 | 10
22 | O=C(O)CCc1ccccc1CC1C2CCC(O2)C1c1nc(C(=O)Nc2ccc(Cl)cc2)co1 (stereo not given) | 2.52 | – | 6 | – | 25.8
23 | O=C(O)CCc1ccccc1CC1C2CCC(O2)C1c1nc(/C=C/CCCCC2CCCCC2)co1 (stereo not given) | – | 2760 | 320 | – | –
24 | O=C(O)CCc1ccccc1CC1C2CCC(O2)C1c1nc(C(=O)NCCCCC(=O)NC2CCCCC2)co1 (stereo not given) | 1.18 | 82 | 27 | 22 | –
25 | CS(=O)(=O)NC(=O)CCc1ccccc1CC1C2CCC(O2)C1c1nc(C(=O)NCCCCC2CCCCC2)co1 (stereo not given) | – | – | 2 | 1.6 | –
26 | CCOC(=O)CCc1ccccc1CC1C2CCC(O2)C1c1nc(C(=O)NCCCCC2CCCCC2)co1 (stereo not given) | – | – | 290 | – | –
